Results as given in ChEMBL document CHEMBL1140391, “8-Substituted 3,4-dihydroquinolinones as a novel scaffold for atypical antipsychotic activity” (Bioorg Med Chem Lett, 2005).

How the values were obtained:
[1] = target: 5-hydroxytryptamine receptor 2A (Homo sapiens, UniProt P28223); assay: Binding affinity for 5-hydroxytryptamine 2A receptor expressed in 3T3 cells; type: cell-based
Outline: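 [³H]Ketanserin displacement on membranes of Swiss 3T3 cells expressing human 5-HT2A receptors. Incubation was 120 min across varying compound concentrations. Nonspecific binding came from high unlabeled ketanserin. Bound and free label were separated by vacuum filtration, and bound label was quantified by liquid scintillation. Percent inhibition of specific binding was fitted by nonlinear regression to give IC₅₀, then converted to Ki with Cheng–Prusoff.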

[2] = target: D(2) dopamine receptor (Homo sapiens, UniProt P14416); assay: Binding affinity against Dopamine receptor D2 expressed in CHO cells; type: cell-based
D(2) dopamine receptor, sequence (P14416 whole entry): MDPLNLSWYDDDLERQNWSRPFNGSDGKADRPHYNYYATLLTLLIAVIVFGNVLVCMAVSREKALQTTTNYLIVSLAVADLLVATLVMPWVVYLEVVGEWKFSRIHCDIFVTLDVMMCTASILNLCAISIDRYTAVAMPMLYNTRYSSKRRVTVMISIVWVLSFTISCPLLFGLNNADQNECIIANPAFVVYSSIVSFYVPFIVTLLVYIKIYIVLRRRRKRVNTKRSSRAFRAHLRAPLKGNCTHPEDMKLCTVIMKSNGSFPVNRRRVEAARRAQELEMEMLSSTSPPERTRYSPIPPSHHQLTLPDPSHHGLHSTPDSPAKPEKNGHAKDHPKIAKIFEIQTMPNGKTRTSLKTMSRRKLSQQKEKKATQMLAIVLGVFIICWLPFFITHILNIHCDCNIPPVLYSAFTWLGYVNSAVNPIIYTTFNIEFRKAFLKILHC
Outline: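 Radioligand binding with [³H]spiperone on membranes of CHO cells expressing human DA D₂ receptors. Membranes and radioligand were incubated 120 min with or without varying compound concentrations. Haloperidol at high concentration defined nonspecific binding. Bound label was separated by vacuum filtration and counted by liquid scintillation. IC₅₀ was fitted by nonlinear regression and converted to Ki with Cheng–Prusoff.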

5-hydroxytryptamine receptor 2A, sequence (P28223 whole entry): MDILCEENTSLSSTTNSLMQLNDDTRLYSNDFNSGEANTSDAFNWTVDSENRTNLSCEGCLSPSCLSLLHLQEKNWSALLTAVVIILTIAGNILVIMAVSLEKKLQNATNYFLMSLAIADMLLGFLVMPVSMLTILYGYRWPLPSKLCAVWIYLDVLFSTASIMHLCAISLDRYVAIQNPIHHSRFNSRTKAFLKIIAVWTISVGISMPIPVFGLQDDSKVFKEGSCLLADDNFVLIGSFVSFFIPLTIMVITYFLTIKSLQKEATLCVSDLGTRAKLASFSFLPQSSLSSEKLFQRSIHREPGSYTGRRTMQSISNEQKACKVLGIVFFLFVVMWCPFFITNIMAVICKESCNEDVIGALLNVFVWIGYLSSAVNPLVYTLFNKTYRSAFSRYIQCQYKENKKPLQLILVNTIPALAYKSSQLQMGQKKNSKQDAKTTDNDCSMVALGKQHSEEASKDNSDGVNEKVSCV

Ki [1] [nM] | Ki [2] [nM] | SMILES
0.05 | > 100 | CC1CC(=O)Nc2c(CCN3CCN(c4nsc5ccccc45)CC3)cc(Cl)cc21 (configuration not stated)
0.32 | 17 | CC(=O)N1CCC(C)c2c(C)ccc(CCN3CCN(c4noc5ccccc45)CC3)c21 (configuration not stated)
0.59 | 25 | CC1CCN(C(=O)C2CCCCC2)c2c(CCN3CCN(c4nsc5ccccc45)CC3)cccc21 (configuration not stated)
0.28 | 35 | Cc1cc(CCN2CCN(c3noc4ccccc34)CC2)c2c(c1)C(C)CC(=O)N2 (configuration not stated)
1.07 | 4 | COc1cccc(CC(=O)N2CCC(C)c3cccc(CCN4CCN(c5nsc6ccccc56)CC4)c32)c1 (configuration not stated)
0.31 | > 50 | CC(=O)N1CCC(C)c2cc(Cl)cc(CCN3CCN(c4nsc5ccccc45)CC3)c21 (configuration not stated)
0.28 | 55 | CC1(C)CCNc2c(CCN3CCN(c4nsc5ccccc45)CC3)cc(F)cc21
0.22 | 21 | CC1CC(=O)Nc2c(CCN3CCN(c4nsc5ccccc45)CC3)cccc21 (configuration not stated)
0.28 | > 100 | CC1CC(=O)Nc2c(CCN3CCN(c4noc5ccccc45)CC3)cc(F)cc21 (configuration not stated)
0.18 | – | O=C1CC(c2ccccc2)c2cccc(CCN3CCN(c4nsc5ccccc45)CC3)c2N1 (configuration not stated)
2.15 | 12 | CC(=O)N1CCC(c2ccccc2)c2cccc(CCN3CCN(c4nsc5ccccc45)CC3)c21 (configuration not stated)

More lines, now with the values behind:

SMILES | Ki [1] [nM] | Ki [2] [nM]
CC1(C)CCNc2c(CCN3CCN(c4nsc5ccccc45)CC3)cccc21 | 0.18 | 59
CC1CCN(C(=O)c2ccccc2)c2c(CCN3CCN(c4nsc5ccccc45)CC3)cccc21 (configuration not stated) | 0.61 | 16
CC1Cc2cccc(CCN3CCN(c4nsc5ccccc45)CC3)c2NC1=O (configuration not stated) | 1.06 | 73
CC1CC(=O)Nc2c(CCN3CCN(c4nsc5ccccc45)CC3)cc(F)cc21 (configuration not stated) | 0.17 | 15
CC(=O)N1CCC(C)c2c(C)ccc(CCN3CCN(c4nsc5ccccc45)CC3)c21 (configuration not stated) | 0.75 | 12
CC(=O)N1CCC(C)c2cccc(CCN3CCN(c4nsc5ccccc45)CC3)c21 (configuration not stated) | 0.3 | 17
CC(=O)N1CCC(C)c2cc(F)cc(CCN3CCN(c4noc5ccccc45)CC3)c21 (configuration not stated) | 0.29 | 29
O=C1CCc2cccc(CCN3CCN(c4nsc5ccccc45)CC3)c2N1 | 0.28 | > 100
CC1CC(=O)N(C)c2c(CCN3CCN(c4nsc5ccccc45)CC3)cccc21 (configuration not stated) | 0.17 | 81
CC(=O)N1CCC(C)c2cc(F)cc(CCN3CCN(c4nsc5ccccc45)CC3)c21 (configuration not stated) | 0.44 | 18
CC1CC(=O)Nc2c(CCN3CCN(c4noc5ccccc45)CC3)cccc21 (configuration not stated) | 190 | > 100
CC1CC(=O)Nc2c(CCN3CCN(c4n[s+]([O-])c5ccccc45)CC3)cc(F)cc21 (configuration not stated) | 2.23 | 92
Cc1ccc(CCN2CCN(c3nsc4ccccc34)CC2)c2c1C(C)CC(=O)N2 (configuration not stated) | 0.13 | 11
